In ChEMBL document CHEMBL1121387, “Analgesic narcotic antagonists. 1. 8 beta-Alkyl-, 8 beta-acyl-, and 8 beta-(tertiary alcohol)dihydrocodeinones and -dihydromorphinones” (1980):

Tests used:
Mus musculus = assay: Analgesic activity was measured by acetic acid writhing test in mouse by giving subcutaneous injection; assay type: functional; design: unit not given here
Method in brief: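 Male albino Charles River mice (18–22 g), five per dose, at least three doses per ED50. Salts are given in distilled water; free bases are dissolved with dilute HCl and then diluted with water. Drug is given s.c. 15 min before i.p. 0.5% HOAc (0.4 mL). Writhes are counted for 20 min, starting 5 min post-HOAc, and compared with controls. ED50 with 95% confidence limits by Litchfield–Wilcoxon.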

Rattus norvegicus = assay: Analgesic activity measured by rat tail flick assay following s.c. administration.; assay type: functional; design: unit not given here
Method in brief: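 Male albino rats (100–120 g). Two control reaction times are taken 30 min apart before dosing. For agonist activity, test drug is given subcutaneously with no morphine, and tail-flick reaction time is retested 20 min postdrug. Activity is judged against control groups. ED50 values with 95% confidence limits are obtained by Litchfield–Wilcoxon.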

SMILES	ED50 (Mus musculus)	ED50 (Rattus norvegicus)
CCCC[C@H]1CC(=O)[C@@H]2Oc3c(OC)ccc4c3C23CCN(C)C(C4)C13 (stereo partly specified)	27	>50
C=C(C)[C@H]1CC(=O)[C@@H]2Oc3c(OC)ccc4c3C23CCN(C)C(C4)C13 (stereo partly specified)	>50	
COc1ccc2c3c1O[C@H]1C(=O)C[C@H](C(C)C)C4C(C2)N(C)CCC341 (stereo partly specified)	21.7	>55
C[C@H]1CC(=O)[C@@H]2Oc3c(O)ccc4c3C23CCN(C)C(C4)C13 (stereo partly specified)	0.24	1.6
C=C[C@H]1CC(=O)[C@@H]2Oc3c(OC)ccc4c3C23CCN(C)C(C4)C13 (stereo partly specified)	13.8	130
COc1ccc2c3c1O[C@H]1C(=O)C[C@@H](C)C4C(C2)N(C)CCC341 (stereo partly specified)	2	3.8
CCC[C@H]1CC(=O)[C@@H]2Oc3c(OC)ccc4c3C23CCN(C)C(C4)C13 (stereo partly specified)	17.5	
CCC(C)[C@H]1CC(=O)C2Oc3c(OC)ccc4c3C23CCN(C)C(C4)C13 (single isomer, unassigned; form 2)	14.1	
CCC(C)[C@H]1CC(=O)C2Oc3c(OC)ccc4c3C23CCN(C)C(C4)C13 (single isomer, unassigned; form 1)	>25	
CCCCCCCC[C@H]1CC(=O)[C@@H]2Oc3c(OC)ccc4c3C23CCN(C)C(C4)C13 (stereo partly specified)	25.9	>50
COc1ccc2c3c1O[C@H]1C(=O)C[C@H](c4ccccc4)C4C(C2)N(C)CCC341 (stereo partly specified)	>50	
CC[C@H]1CC(=O)[C@@H]2Oc3c(O)ccc4c3C23CCN(C)C(C4)C13 (stereo partly specified)	0.41	1.12
CC[C@@H]1CC(=O)[C@@H]2Oc3c(OC)ccc4c3C23CCN(C)C(C4)C13 (stereo partly specified)	3	>30
CCC[C@@H]1CC(=O)[C@@H]2Oc3c(OC)ccc4c3C23CCN(C)C(C4)C13 (stereo partly specified)	>25	>25
COc1ccc2c3c1O[C@H]1C(=O)C[C@H](C4CC4)C4C(C2)N(C)CCC341 (stereo partly specified)	42	>25
COc1ccc2c3c1O[C@H]1C(=O)C[C@H](C(C)(C)C)C4C(C2)N(C)CCC341 (stereo partly specified)	17.6	>25
COc1ccc2c3c1O[C@H]1C(=O)C[C@H](C)C4C(C2)N(C)CCC341 (stereo partly specified)	4.9	10.2
CC[C@H]1CC(=O)[C@@H]2Oc3c(OC)ccc4c3C23CCN(C)C(C4)C13 (stereo partly specified)	1.8	20.3
